Assay results as given in ChEMBL document CHEMBL1127532, “Presynaptic cholinergic modulators as potent cognition enhancers and analgesic drugs. 1. Tropic and 2-phenylpropionic acid esters” (J Med Chem, 1994).
Active and inactive are the calls of the source.

Legend:
Mus musculus [1] = species: Mus musculus; assay: Analgesic activity as percentage analgesic efficacy on male albino Swiss-Webster mice with the hotplate test; Inactive; format: functional
How it was run: (§1)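 Hot-plate test at 52.5 ± 0.1 °C, 45 s cutoff, compound dosed at its maximal nontoxic dose (the highest dose giving no visible behavioural change to blinded observers). Efficacy = (maximum reaction time − pretest time) / the same difference for morphine-HCl 8 mg/kg sc × 100.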

[2] = biological target: Muscarinic acetylcholine receptor (Mus musculus) (UniProt Q920H4+Q9ERZ4+P12657+P32211+Q9ERZ3); assay: Analgesic activity after subcutaneous administration in male albino Swiss-Webster mice with the hotplate test; format: functional, organism-based
How it was run: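 Mouse hot-plate test, plate held at 52.5 ± 0.1 °C with a 45 s cutoff. Drug given subcutaneously, 8 to 20 mice per test. Potency expressed as ED50.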

Mus musculus [3] = species: Mus musculus; assay: Analgesic activity as percentage analgesic efficacy on male albino swiss-webster mice with the hotplate test; format: functional; design: concentration or dose not given beside the values; how it was run: as §1
Mus musculus [4] = species: Mus musculus; assay: The compound was evaluated for the analgesic activity as percentage analgesic efficacy on male albino Swiss-Webster mice with the hotplate test; inactive; format: functional, organism-based; how it was run: as §1
[5] = biological target: Muscarinic acetylcholine receptor; assay: Binding affinity for [3H]QNB in membrane preparations from rat brain tissue
How it was run: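 [3H]QNB binding to rat brain membrane preparations. pKi calculated with the LIGAND program, mean of at least three experiments.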

Mus musculus [6] = species: Mus musculus; assay: The compound was evaluated for the analgesic activity as percentage analgesic efficacy on male albino Swiss-Webster mice with the hotplate test;Inactive; format: functional, organism-based; how it was run: as §1

SMILES	Analgesic efficacy (Mus musculus [1])	ED50 [2]	Analgesic efficacy (Mus musculus [3])	also measured
CC(C(=O)OC1CC2CCC(C1)N2C)c1ccc(N(C)C)cc1 (configuration not stated)	inactive			
CC(C(=O)OC1CC2CCC(C1)N2C)c1ccc(Br)cc1 (stereo in doubt; (-)-19)		16 mg/kg	83%	
CCC(C(=O)OC1CC2CCC(C1)N2C)c1ccc(Br)cc1 (configuration not stated)		33 mg/kg	81%	
CC(Cc1ccc(Cl)cc1)C(=O)OC1CC2CCC(C1)N2C (configuration not stated)	inactive			
CC(C(=O)OCCCN(C)C)c1ccc(Br)cc1 (configuration not stated)	inactive			
CC(C(=O)OC1CC2CCC(C1)N2C)c1ccsc1 (configuration not stated)		22 mg/kg	44%	
CCN(CC)CC#CCOC(=O)C(CO)c1ccccc1.O=C(O)C(Oc1ccccc1)C(Oc1ccccc1)C(=O)O (configuration not stated)	inactive			
CC(C(=O)OC1CCN(C)CC1)c1ccc(Br)cc1 (configuration not stated)	inactive			
CC(C(=O)OC1CC2CCC(C1)N2C)c1ccccc1Cl (configuration not stated)		36 mg/kg	83%	
CC(C(=O)OC1CC2CCC(C1)N2C)c1cccs1 (configuration not stated)		5.4 mg/kg	21%	
CCN(CC)CC#CCOC(=O)C(C)c1ccc(Br)cc1 (configuration not stated)	inactive			
CC(C(=O)OC1CC2CCC(C1)N2C)c1ccccc1 (racemic)		5 mg/kg	35%	
CN1C2CCC1CC(OC(=O)C(CO)c1ccc(Cl)cc1)C2 (configuration not stated)		0.6 mg/kg	37%	
O=C(OC1CC2CCC(C1)N2)C(CO)c1ccccc1 (configuration not stated)		5 mg/kg	35%	
CC(C(=O)OC1CC2CCC(C1)N2C)c1ccc(C(F)(F)F)cc1 (configuration not stated)		31 mg/kg	26%	
CCN1C2CCC1CC(OC(=O)C(CO)c1ccccc1)C2 (configuration not stated)		7.3 mg/kg	33%	
CN1C2CCC1CC(OC(=O)Cc1ccccc1)C2 (configuration not stated)	inactive			
CC(C(=O)OC1CC2CCC(C1)N2C)c1ccc([N+](=O)[O-])cc1 (configuration not stated)		18 mg/kg	38%	
CN1[C@@H]2CC[C@H]1C[C@H](OC(=O)[C@@H](CO)c1ccccc1)C2		0.7 mg/kg	41%	
CN1C2CCC1CC(OC(=O)C(Cl)c1ccccc1)C2 (configuration not stated)	inactive			
CC(C(=O)OC1CC2CCC(C1)N2C)c1ccc(Br)cc1 (racemic)			101%	
CCN1C2CCC1CC(OC(=O)C(C)c1ccc(Br)cc1)C2 (configuration not stated)				Analgesic efficacy (Mus musculus [4]): inactive
CC(C(=O)OC1CC2CCC(C1)N2C)c1ccc(N)cc1 (configuration not stated)		6 mg/kg	41%	

SMILES	Analgesic efficacy (Mus musculus [1])	ED50 [2]	Analgesic efficacy (Mus musculus [3])	also measured
CN(C)CCCOC(=O)C(CO)c1ccccc1.O=C(O)C(Oc1ccccc1)C(Oc1ccccc1)C(=O)O (configuration not stated)	inactive			
CC(C(=O)OC1CC2CCC(C1)N2C)c1ccc(Cl)c(Cl)c1 (configuration not stated)		1 mg/kg	42%	
CN1C2CCC1CC(OC(=O)Cc1ccc(Br)cc1)C2 (configuration not stated)	inactive			
COc1ccc(C(C)C(=O)OC2CC3CCC(C2)N3C)cc1 (configuration not stated)		32 mg/kg	97%	
CN1[C@@H]2CC[C@H]1C[C@H](OC(=O)[C@H](CO)c1ccccc1)C2	inactive			
CC(C(=O)OC1CC2CCC(C1)N2C)c1ccc(F)cc1 (configuration not stated)		31 mg/kg	79%	
CC(C(=O)OC1CC2CCC(C1)N2C)c1ccc(Br)cc1 (single isomer, unassigned; (+))		17 mg/kg	92%	
CC(COC1CC2CCC(C1)N2C)c1ccc(Br)cc1 (configuration not stated)		32 mg/kg	45%	
CC(C)Cc1ccc(C(C)C(=O)OC2CC3CCC(C2)N3C)cc1 (configuration not stated)		27 mg/kg	40%	
COc1ccc(C(CO)C(=O)OC2CC3CCC(C2)N3C)cc1 (configuration not stated)	inactive			
CN1[C@@H]2CC[C@H]1C[C@@H](OC(=O)C(CO)c1ccccc1)C2 (mixture of isomers)		0.7 mg/kg	42%	
CCN(CC)CCOC(=O)C(CO)c1ccc(Cl)cc1 (configuration not stated)	inactive			
CC(C(=O)OC1CC2CCC(C1)N2C)c1ccc(Br)cc1.O=C(O)/C=C\C(=O)O (racemic)				Log Ki [5]: -6.96
CC(C(=O)OC1CC2CCC(C1)N2C)c1cccc(Cl)c1 (configuration not stated)		37 mg/kg	71%	
C[C@@H](C(=O)OC1CC2CCC(C1)N2C)c1ccccc1 (some centres not stated)				Analgesic efficacy (Mus musculus [6]): inactive
CCN(CC)CCOC(=O)C(C)c1ccc(Br)cc1 (configuration not stated)	inactive			
CC(C(=O)OC1CC2CCC(C1)N2C)c1ccc(Cl)cc1.O=C(O)/C=C\C(=O)O (configuration not stated)		36 mg/kg	83%	Log Ki [5]: -7.02
CC(C(=O)OC1CC2CCC(C1)N2)c1ccc(Br)cc1 (configuration not stated)	inactive			
CC(C(=O)OC1CC2CCC(C1)N2Cc1ccccc1)c1ccc(Br)cc1 (configuration not stated)		28 mg/kg	34%	
CC(C(=O)OC1CC2CCC(C1)N2C)c1ccccc1Br (configuration not stated)		30 mg/kg	62%	
C[C@H](C(=O)OC1CC2CCC(C1)N2C)c1ccccc1 (some centres not stated)		3.1 mg/kg	29%	
CN1CCC(OC(=O)C(CO)c2ccc(Cl)cc2)CC1 (configuration not stated)		5 mg/kg	26%	
